Source: PubChem
OX1R antag-1 – antagonists of human orexin 1 receptor (OX1R) | inhibition, % at 6.6 µM | AID 485270 | OX1R-expressing cells, FRET antagonist read-out | O43613 | actives 1.8% (n = 330,000); in the data active = inhibition mostly above about 38%, no sharp cut-off; inactive = mostly below about 40%
CHO parental Ca – signal in parental CHO cells, OX1R antagonist counter-screen; actives 0.63% (n = 330,000); parental CHO-K1, ATP-induced calcium, Fluo-8 fluorescence; inhibition, % at 5.6 µM; AID 463079;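 active = inhibition above that plate's mean sample inhibition plus 3 SD, cut at about 26% in these data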
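test system = CHO parental line | reagent = ATP stimulus | measured by = intracellular calcium via Fluo-8 no-wash fluorescent dye | control set = ATP and no-ATP DMSO wells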
OX1R antag-2 – antagonists of human orexin 1 receptor | inhibition, % at 5 µM | O43613 | AID 434989 | CHO/OX1R cells, Fluo-8 calcium fluorescence, orexin A | actives 0.43% (n = 330,000);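 active = inhibition above its plate's threshold, mean inhibition of all tested compounds on the plate plus 3 SD, cut at about 37% in these data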
TAAR1 agonist – agonists of human TAAR1 | Q96RJ0 | CHO RD-HGA16 TAAR1, Fluo-8 calcium fluorescence; vehicle wells 0%, saturating PEA agonist 100% | activation, % at 3 µM | actives 0.99% (n = 360,000) | AID 624467;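 active = activation above the mean activation of all test compounds in the run plus 3 SD, cut at about 38% in these data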
Target sequence (Q96RJ0 whole entry, looked up): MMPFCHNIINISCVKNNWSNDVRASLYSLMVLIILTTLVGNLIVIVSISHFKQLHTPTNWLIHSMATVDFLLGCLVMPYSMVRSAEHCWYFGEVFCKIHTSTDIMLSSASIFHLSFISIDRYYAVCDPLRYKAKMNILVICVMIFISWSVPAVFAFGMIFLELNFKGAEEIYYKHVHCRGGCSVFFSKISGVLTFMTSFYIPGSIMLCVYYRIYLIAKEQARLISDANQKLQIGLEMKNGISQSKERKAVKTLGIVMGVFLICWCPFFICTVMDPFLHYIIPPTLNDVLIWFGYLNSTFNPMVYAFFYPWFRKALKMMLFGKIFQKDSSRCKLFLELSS
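Test system: RD-HGA16 (CHO) cells co-expressing Gα16 and hTAAR1 / Benchmarks: DMSO vehicle as 0%, PEA at EC100 as 100% / Repeats: no replicates (n 1) / Measure: % activation from peak over basal fluorescence ratio, DMSO-to-PEA scaled / Timing: 17-24 h plating, Fluo-8 75 min 37 °C, 30 min RT / Technique: kinetic Fluo-8 calcium fluorescence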
TAAR1 antag – human TAAR1 antagonism | Q96RJ0 | actives 1.5% (n = 360,000) | CHO RD-HGA16 TAAR1, Fluo-8 calcium fluorescence, antagonist | inhibition, % at 3 µM;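 active = inhibition above a per-plate cutoff, the mean inhibition of test compounds on that plate plus 3 SD, cut at about 49% in these data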
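Material: RD-HGA16 CHO cells with stable hTAAR1 and Gα16; Dosing: single nominal final test compound concentration of 3 µM; Schedule: seeding 17-24 h prior, 75-min 37 °C, 30-min RT dye loading; Detection: kinetic Fluo-8 calcium fluorescence measurement; Measure: % inhibition from peak post-agonist over basal fluorescence ratio; Benchmarks: vehicle and agonist controls.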
GPR7 antagonist – blocks human GPR7 receptor signaling. inhibition, % at 4.4 µM. GPR7-expressing cells, fluorescence antagonist assay. actives 1.1% (n = 290,000). P48145; in the data active = inhibition above about 16%, passing the limit was not always enough;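 also: cells stimulated with the agonist NPW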
Target sequence (P48145 whole entry, looked up): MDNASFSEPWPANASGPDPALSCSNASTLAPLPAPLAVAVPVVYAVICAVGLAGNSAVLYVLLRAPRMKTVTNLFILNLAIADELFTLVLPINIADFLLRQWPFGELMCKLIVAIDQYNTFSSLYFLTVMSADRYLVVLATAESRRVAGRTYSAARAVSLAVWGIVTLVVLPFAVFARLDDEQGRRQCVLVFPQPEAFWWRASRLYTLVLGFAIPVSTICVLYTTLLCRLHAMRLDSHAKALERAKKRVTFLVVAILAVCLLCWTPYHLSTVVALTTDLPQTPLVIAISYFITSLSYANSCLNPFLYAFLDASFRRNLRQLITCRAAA
Numbers stand for hits; n = inactive; x = no result given. A selection: hits, their analogues and other compounds. The true share with any hit is near 4.6%.

SMILES | OX1R antag-1 | CHO parental Ca | OX1R antag-2 | TAAR1 agonist | TAAR1 antag | GPR7 antagonist
COc1ccc(-c2noc(COc3ccccc3OC)n2)cc1OC | 46.7 | n | n | n | n | n
CCn1c(CSc2nc3ccccc3s2)nc2ccccc21 | 100 | 55 | 79 | n | n | n
COc1ccccc1NC(=O)N1CCc2[nH]c3ccc(F)cc3c2C1 | n | n | n | 43 | n | n
Cc1cccc(NC(=O)c2ccc(N3C(=O)C4C5C=CC(C6CC56)C4C3=O)cc2)c1 (configuration not stated) | n | 46 | n | n | 68 | n
COc1ccccc1C(=O)Nc1nnc(-c2ccccc2)s1 | 51 | n | n | n | n | n
C[C@H](CO)N1C[C@H](C)[C@@H](CN(C)C(=O)Nc2ccnc(N3CCOCC3)c2)OCc2cn(nn2)CCCC1=O | x | x | x | n | n | x
COc1ccc(C2=Nc3ccccc3N(C(=O)c3cccnc3)C2C(=O)NC2CCCC2)cc1 (configuration not stated) | x | x | x | n | n | x
CCOc1ccc(C(=O)/C=C/c2cn(CN3CCN(C)CC3)c3ccccc23)cc1 | 57 | n | n | n | n | n
O=C(Nc1ccc(F)cc1)Nc1cccc(Br)c1 | 57.6 | 75.8 | 61.4 | n | n | x
CC(=O)NNC(=O)CN1C(=O)/C(=C/c2ccccc2)SC1=S | n | n | n | n | n | 21
C=CCN1C(=O)CN=C1Nc1cccc(C)c1 | n | n | n | n | n | n
COC(=O)c1ccc(CSc2nc3ccccc3c(=O)n2Cc2ccco2)o1 | n | 37 | 50 | n | 60 | n
Nc1ccccc1C(=O)NN=Cc1cccc([N+](=O)[O-])c1 | x | x | x | n | n | x
COc1ccc(NC(=O)CSc2nnc3ccc(-c4ccncc4)nn23)cc1 | n | n | n | n | n | x
CC(NC(=O)COC(=O)c1c[nH]c2ccccc12)c1ccccc1 (configuration not stated) | 43 | n | n | n | n | x
CC1(S(=O)(=O)O)CC(=O)c2ccccc2C1=O (configuration not stated) | 60.1 | n | n | n | n | n
CCCCCCCCCCC(C(=O)O)C1(C(=O)O)CCC(=O)O1 (configuration not stated) | x | x | x | n | n | x
CCOC(=O)CSc1nc2sc(C)c(C)c2c(=O)[nH]1 | n | n | n | n | n | n
CCOC(=O)C1CCN(C2=C(NS(=O)(=O)c3ccc(Br)cc3)C(=O)c3ccccc3C2=O)CC1 | 74.7 | n | n | n | n | n
COc1ccc2c(c1)[C@@]1(OCCC=C[C@H]1C)C(=O)N2Cc1ccc(F)cc1 | x | x | x | n | n | x
COc1ccc(CNC(=O)CSc2nc(SC)ns2)cc1 | n | 98 | n | n | n | n
CCc1ccccc1NC(=O)CSc1ncn[nH]1 | n | n | n | n | n | n
CC(C)Cn1c(N)c(C(=O)COC(=O)c2ccccc2F)c(=O)n(C)c1=O | n | n | n | n | n | 17
COC(=O)[C@]12CCCCC=C1N(Cc1ccccc1)C(=O)[C@H](CC(=O)NCCCCc1ccccc1)C2 | x | x | x | n | n | x
Cc1ccc(-c2noc(CSc3nnnn3C3CCCCC3)n2)cc1 | n | 38 | n | n | n | n
SMILES | OX1R antag-1 | CHO parental Ca | OX1R antag-2 | TAAR1 agonist | TAAR1 antag | GPR7 antagonist
Cc1ccc(Nc2nc(N)nc(CN3CCCCCC3)n2)c(C)c1 | n | n | n | n | n | 20
CC1(C(=O)NC2CCCCCC2)CCN1C(=O)Cc1ccc(-c2ccccc2)cc1 (configuration not stated) | x | x | x | n | n | x
Cc1cc(C)cc(NC(=O)c2ccc(CSc3nnnn3C)cc2)c1 | 49.0 | n | n | n | 66.1 | n
CC(C)CC(c1nnnn1Cc1cccs1)N1CCN(c2nc3ccccc3s2)CC1 (configuration not stated) | n | n | n | n | n | n
CCC(C)Oc1ccc(C(=O)Nc2ccc(CN3CCOCC3)cc2)cc1 (configuration not stated) | x | x | x | n | n | n
CCOC(=O)/C=c1\s/c(=C(\C#N)C(=O)NC)n(-c2ccccc2)c1=O | n | n | n | n | n | n
Nc1ncccc1OCc1ccc(Br)cc1 | n | n | n | n | n | n
COc1cc(C(O)c2nc(-c3cccc(F)c3)cs2)ccc1F (configuration not stated) | x | x | x | n | n | x
NC(COCc1ccccc1)c1csc(NC(=O)Nc2cccc(C(F)(F)F)c2)n1 (configuration not stated) | x | x | x | n | n | x
Nc1ccc2ccc(N)cc2c1 | x | x | x | n | n | x
COc1ccc2c(c1)c(C(C)=O)c(C)n2C | n | n | n | n | n | n
CCN1C(=O)[C@H]2[C@@H](c3ccc(C)cc3)N3C(=O)N(c4cccc(F)c4)C(=O)[C@@]3(Cc3ccc(Cl)cc3)[C@H]2C1=O | 55.8 | n | n | n | n | x
CN(C(=O)Cn1cnc2sccc2c1=O)C1CCCCC1 | n | n | n | n | n | x
CC1(C(=O)NS(=O)(=O)C2CC2)CCCN(C(=O)c2ccc(F)c(Cl)c2)C1 (configuration not stated) | x | x | x | n | n | x
COc1cc(/C=C2/SC(=O)N(CC(=O)N3CCCC3)C2=O)ccc1Oc1ccc([N+](=O)[O-])cn1 | n | n | n | n | n | n
O=C(CCl)Nc1ncc(S(=O)(=O)c2ccc([N+](=O)[O-])cc2)s1 | n | n | n | n | n | x
OCc1ccccc1-c1nc(NCC2CC2)nc2ccsc12 | x | x | x | n | n | x
CCN1CCN(c2oc(COc3ccc(Cl)cc3)nc2C#N)CC1 | n | n | n | n | n | n
O=S(=O)(NCc1csc(-c2cccnc2)n1)c1ccc2c(c1)OCCO2 | 72 | n | n | n | n | n
O=C(O)C1CCCC[C@H]1C(=O)Nc1ncc([N+](=O)[O-])s1 (some centres not stated) | 66 | n | n | n | n | x
OCC[C@@H]1C[C@H](O)[C@@H](O)[C@@]2(OCCc3cc(C(F)(F)F)ccc32)O1 | x | x | x | n | n | x
O=C(Oc1cccc(Nc2ncnc3ccccc23)c1)c1ccccc1Cl | 95 | 71 | 53 | n | 74 | n
CCC(CO)Oc1cc(NCc2ccc(C(C)(C)C)cc2)c2ncn(C(C)C)c2c1 (configuration not stated) | n | 50 | n | n | n | x
COc1cc(/C=C/CN2CCC(C(=O)NC(c3ccc(F)cc3)c3ccc4ccccc4n3)CC2)ccc1OC(C)=O (configuration not stated) | x | x | x | 48.9 | n | x
COC(=O)[C@]12CCCCC=C1N(Cc1ccc3c(c1)OCO3)C(=O)[C@H](CC(=O)NCc1ccc(OC)c(OC)c1)C2 | x | x | x | n | 59 | x
CC(=O)Nc1cccc(NC(=O)CSc2nnc3ccc(-c4cccnc4)nn23)c1 | 75 | n | n | n | n | x
O=C(NN=Cc1ccc([N+](=O)[O-])cc1)c1ccncc1 | x | x | x | n | n | x
CN(C)c1cc(Nc2ccc(O)cc2)c([N+](=O)[O-])c2nonc12 | n | n | n | n | n | n
COC(=O)CCCn1c(C)cc(C(=O)CCl)c1C | n | n | n | n | n | n
O=C(Nc1ccccc1)c1ccc(CN2CCc3ccccc3C2)cc1 | n | n | n | n | n | n
